Shown are actives, neighbours in structure and some others; about 2.8% of the full set was active somewhere.
PGE2 EP2 inh: human EP2 receptor antagonists, primary screen, TR-FRET cAMP, C6 glioma cells; Prostaglandin E2 receptor EP2 subtype (Homo sapiens), P43116; C6 glioma cells expressing human EP2; cells stimulated with saturating PGE2; inhibition, % at 25 µM; 260,000 compounds, 0.52% hits;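 active = percent inhibition above 40 after rounding to a whole number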;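 also: rat C6 glioma host cells with rolipram phosphodiesterase inhibitor present; the protocol text gives 20 µM as final concentration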
NPY-Y1 PAM-ag: NPY-Y1 receptor potentiators or agonists, primary screen, cell-based; Neuropeptide Y receptor type 1 (Homo sapiens), P25929; NPY-Y1 expressing cells, potentiator/agonist activation; activation, % at 3.6 µM; 220,000 compounds, 0.37% hits; AID 1304, 2008; in the data active = activation above about 33%, passing the limit was not always enough;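 also: cells stimulated with NPY at EC10 then isoproterenol at EC100; 0% = low agonist plus stimulus and 100% = saturating agonist plus stimulus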
Target sequence (P25929 whole entry, looked up): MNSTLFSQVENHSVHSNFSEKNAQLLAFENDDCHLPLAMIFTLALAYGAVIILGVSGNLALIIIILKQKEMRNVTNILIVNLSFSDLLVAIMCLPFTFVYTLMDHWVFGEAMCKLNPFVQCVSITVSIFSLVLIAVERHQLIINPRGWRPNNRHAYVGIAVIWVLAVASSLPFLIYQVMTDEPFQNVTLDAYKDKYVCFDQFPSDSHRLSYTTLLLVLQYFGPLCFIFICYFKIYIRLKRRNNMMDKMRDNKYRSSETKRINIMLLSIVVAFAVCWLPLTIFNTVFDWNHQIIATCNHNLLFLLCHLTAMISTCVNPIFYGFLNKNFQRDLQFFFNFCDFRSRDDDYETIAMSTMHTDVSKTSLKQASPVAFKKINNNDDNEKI
NPY-Y2 PAM-ag: NPY-Y2 potentiators or agonists, primary screen, cell-based. cells expressing NPY-Y2, potentiator/agonist read-out. activation, % at 3.6 µM. 220,000 compounds, 0.45% hits. AID 1359, 2008; in the data active = activation above about 27%;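 also: cells stimulated with NPY near EC25 plus isoproterenol at EC100; 0% = vehicle plus submaximal agonist and 100% = vehicle plus saturating agonist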
NPY Y1 blocker: NPY-Y1 receptor antagonists, primary screen, cell-based; 200,000 compounds, 1% hits; AID 1040, 2008; inhibition, % at 3.6 µM; HEK293-CNG Y1 cells, membrane potential fluorescence; NPY at EC95, then isoproterenol; Neuropeptide Y receptor type 1 (Homo sapiens), P25929;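 active = inhibition above the campaign mean inhibition of all tested compounds plus 3 SD, cut at about 20% in these data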;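 also: 0% = DMSO wells given NPY plus isoproterenol and 100% = isoproterenol alone without NPY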
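Material: HEK293 Y1/CNG channel cell line | Also added: NPY (25 nM), isoproterenol (1 µM), Ro 20-1724 (25 µM) | Compound: One concentration, 3.6 µM, in 0.4% DMSO | Schedule: 3 h dye uptake, 1 h room-temperature compound, 45 min post-isoproterenol | Signal: Membrane-potential fluorescent dye readout | Read-out: % inhibition of NPY effect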
EP2 mod: EP2 receptor modulators, cAMP readout, primary screen, cell-based, HTRF cAMP, PGE2 stimulation; induction, % at 25 µM; EP2-expressing cells, cAMP HTRF FRET, PGE2 co-stimulation; 260,000 compounds, 0.83% hits;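 active = compounds whose cAMP rise, as percent of the full-agonist control response, exceeds 60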;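 also: rat C6 glioma line stably carrying human EP2 under a CMV promoter; the protocol text gives 20 µM as final concentration; 100% = response of wells given 1 µM PGE2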
NPY Y2 blocker: NPY-Y2 receptor antagonists, primary screen, cell-based. NPY-Y2 expressing cells, antagonist mode. 140,000 compounds, 0.99% hits. Neuropeptide Y receptor type 2 (Homo sapiens), P49146. inhibition, % at 2.7 µM; in the data active = inhibition above about 17%;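 also: 0% = vehicle with agonist challenge and 100% = reference antagonist with challenge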
* marks the source's active call; other numbers are inactive results; / = not tested or not shown.

SMILES	PGE2 EP2 inh	NPY-Y1 PAM-ag	NPY-Y2 PAM-ag	NPY Y1 blocker	EP2 mod	NPY Y2 blocker
O=C(CN1CCOCC1)Nc1sc2c(c1C(=O)c1ccccc1)CCC2	13	/	/	/	42	/
CCN1/C(=C/C=C/c2oc3ccc(-c4ccccc4)cc3[n+]2CC)Oc2ccc(-c3ccccc3)cc21	7	-31	3	22*	-69	/
CCOc1ccc(NC(=O)NC2CC3CCC(C2)N3Cc2ccccc2)cc1 (stereo not drawn)	9	/	/	/	-101	/
CCOC(=O)c1cnn(-c2nc(-c3ccccc3F)cs2)c1C(F)(F)F	3	-20	0	11	45	5
O=C(OCCN1C(=O)c2cccc3c(N4CCOCC4)ccc(c23)C1=O)c1ccccc1Cl	12	-39	10	57*	-18	24*
O=C1/C(=C/c2cccnc2)Sc2ccccc21	49*	-7	-26	2	-34	6
COc1ccc(Cn2c(SCc3cc(C)ccc3C)nc3cc(OC)c(OC)cc3c2=N)cc1	6	-34	13	47*	31	55*
CC(C)c1ccc(C2=C/C(=C/c3ccco3)C(=O)O2)cc1	20	/	/	/	38	/
Cc1ccc(Nc2c(-c3ccc(N4CCOCC4)cc3)nc3ncccn23)c(C)c1	9	58*	67*	-10	-74	-5
CCOc1c(OC(C)=O)ccc(/C=C/c2ccc3cccc(OC(C)=O)c3n2)c1[N+](=O)[O-]	/	22	24	-12	-7	0
CC(C)(CC(=O)O)CC(=O)Nc1ccccc1Oc1ccccc1	9	-20	-12	/	21	/
Cc1cc(C(=O)CN2CCCC2)c(C)n1-c1ccc(Cl)cc1	5	-3	-2	21*	-16	/
CCc1cc2cc3c(cc2nc1SCC(=O)Nc1ccc(OC)c(OC)c1)OCO3	10	/	/	/	74*	/
COc1ccc(-c2nnc(SCc3nnc(-c4ccccc4)o3)n2-c2ccccc2)cc1	5	21	-14	6	-11	1
N#Cc1c(N)nc2c3c(sc(=N)c2c1N)NC(=O)CC3c1ccccc1 (stereo not drawn)	14	-30	-19	23*	42	19*
CCOc1nc(N)c(C#N)c(-c2ccccc2Cl)c1C#N	8	/	/	/	-23	/
CCOc1ccccc1OCC(=O)Nc1nnc(C(C)C)s1	8	/	/	/	8	/
Cc1cc(C(F)F)n2nc(C(=O)Nc3sc4c(c3C(=O)OC(C)C)CCCC4)nc2n1	13	/	/	/	67*	/
COc1ccc(C)cc1NC(=O)CSc1nnc2c3ccccc3n(C)c2n1	11	/	/	/	-34	/
CCc1cc2cc3c(cc2nc1SCC(=O)Nc1ccc(S(=O)(=O)N2CCCC2)cc1)OCO3	4	/	/	/	-7	/
O=C1NC(=S)NC(=O)C1=Cc1cn(CCOc2ccccc2F)c2ccccc12	8	/	/	/	-40	/
COc1cc(O)c(C(=O)/C=C/c2ccc(OC)c(O)c2)c(OC)c1	57*	/	/	/	-3	/
CCOc1ccc2[nH]c(=O)c(CN(Cc3cccnc3)C(=O)c3ccccc3Cl)cc2c1	72*	/	/	/	-16	/
CCOC(=O)C(C)Sc1nc(-c2ccco2)cc(C(F)(F)F)c1C#N (stereo not drawn)	3	-11	20	34*	33	20*
O=C1c2ccccc2-c2cc([N+](=O)[O-])c([N+](=O)[O-])cc21	64*	/	/	/	-35	/
SMILES	PGE2 EP2 inh	NPY-Y1 PAM-ag	NPY-Y2 PAM-ag	NPY Y1 blocker	EP2 mod	NPY Y2 blocker
CCCC[n+]1c(-c2ccc(Cl)cc2Cl)csc1Nc1ccccc1	3	-10	15	17	29	3
COc1ccccc1NS(=O)(=O)c1ccc2oc(SCc3ccc(F)cc3)nc2c1	13	10	1	-6	-56	5
Cc1cccc(N(C(=O)Cn2nnc3ccccc32)C(C(=O)NCc2ccco2)c2ccco2)c1 (stereo not drawn)	9	/	/	/	25	/
Cc1cc(OCC(F)(F)C(F)(F)C(F)(F)C(F)(F)C(F)(F)C(F)F)nc(N)n1	15	62*	38*	0	-14	5
c1ccc2c(c1)nc(N1CCCCC1)c1ccccc12	10	-23	-44	/	68*	/
Cc1ccc(Cn2ccc(=O)c(Cc3c(Cl)cccc3Cl)c2C)cc1	-4	3	2	9	-2	11
COc1ccc(-c2nc(N)c3ncn([C@H]4O[C@H](CO)[C@@H](O)[C@@H]4O)c3n2)cc1	52*	/	/	/	11	/

Screens deposited in PubChem by several laboratories.
